Experimental findings from ChEMBL document CHEMBL4251675, “Saroclides A and B, Cyclic Depsipeptides from the Mangrove-Derived Fungus Sarocladium kiliense HDN11-112” (J Nat Prod, 2018) are described below.

Data set [1] concerns HeLa. As to the kind of experiment: Cytotoxicity against human HeLa cells. Type of data set: functional, cell-based. In a few lines: (§1)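 HeLa, BEL-7402, HEK-293, HCT-116 and A549 lines tested by MTT or SRB method, with doxorubicin as positive control.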
Data set [2] has as its system Bel-7402. As to the kind of experiment: Cytotoxicity against human Bel7402 cells. Type of data set: functional, cell-based. Summed up: as §1
The subject of data set [3] is HEK293. The experiment in a line: Cytotoxicity against human HEK293 cells. Type of data set: functional, cell-based. In a few lines: as §1
Data set [4] deals with HCT-116. The experiment in a line: Cytotoxicity against human HCT116 cells. It is filed as functional, cell-based. In a few lines: as §1
The test system of data set [5] is A549. The experiment in a line: Cytotoxicity against human A549 cells. Type of data set: functional, cell-based. In a few lines: as §1
Data set [6] deals with Escherichia coli. The experiment in a line: Antibacterial activity against Escherichia coli after 20 hrs by double dilution method. Type of data set: functional, organism-based. In a few lines: (§2)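 Broth doubling-dilution assay against E. coli, S. aureus, C. albicans and B. subtilis, with chloramphenicol as positive control.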
Data set [7] concerns Staphylococcus aureus. The experiment in a line: Antibacterial activity against Staphylococcus aureus after 20 hrs by double dilution method. It is filed as functional, organism-based. In a few lines: as §2
Data set [8] deals with Bacillus subtilis. The experiment in a line: Antibacterial activity against Bacillus subtilis after 20 hrs by double dilution method. Type of data set: functional, organism-based. Summed up: as §2
Data set [9] has as its system Candida albicans. As to the kind of experiment: Antifungal activity against Candida albicans by double dilution method. It is filed as functional, organism-based. In a few lines:
as §2

In data set [10] the test system is HepG2. As to the kind of experiment: Lipid lowering activity in human HepG2 cells assessed as reduction in oleic acid-induced lipid accumulation at 2.5 to 10 uM after 24 hrs by oil red O staining based spectrophotometric method. It is filed as functional, cell-based. In a few lines:
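HepG2 in high-glucose DMEM/10% FBS at 37 °C, 5% CO2, grown to 90% confluence. Treated 24 h with compound (2.5, 5.0, 10.0 μM) or simvastatin 10 μM in high-glucose DMEM plus 100 μM oleic acid. Blank was serum-free DMEM alone, negative control OA alone. Neutral lipid by oil-red O staining, read spectrophotometrically at 358 nm. Means ± SEM, ≥3 experiments.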

The subject of data set [11] is HepG2. The experiment in a line: Lipid lowering activity in human HepG2 cells assessed as reduction in oleic acid-induced intracellular cholesterol level at 2.5 to 10 uM after 24 hrs […]. It is filed as functional, cell-based. In a few lines: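 HepG2 at 90% confluence treated 24 h with compound (2.5, 5.0, 10.0 μM) or simvastatin 10 μM in high-glucose DMEM containing 100 μM oleic acid. Blank was serum-free DMEM, OA-only as negative control. Intracellular total cholesterol and triglyceride measured with commercial kits per manufacturer. Means ± SEM of at least three experiments.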

For data set [12], the system named is HepG2. The experiment in a line: Lipid lowering activity in human HepG2 cells assessed as reduction in oleic acid-induced triglyceride level at 2.5 to 10 uM after 24 hrs by oil red O staining based spectrophotometric method. Type of data set: functional, cell-based.
The subject of data set [13] is HepG2. The experiment in a line: Cytotoxicity against human HepG2 cells assessed as reduction in cell viability at 20 uM after 20 hrs by MTT assay. It is filed as cell-based. Particulars: hepg2, 20 h. In a few lines:
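HepG2 grown in high-glucose DMEM with 10% FBS at 37 °C, 5% CO2. Once confluent, incubated 20 h with compound. Medium then replaced with fresh medium containing 10% sterile-filtered MTT for 4 h. Formazan dissolved in isopropanol, absorbance read at 570 nm with 630 nm reference. Viability expressed as % of blank wells. Means ± SEM of at least three experiments.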

Activity calls are given as the source filed them. The rule behind the calls is not given here.

Turning to `CCC[C@@H]1C/C=C(\C)C(=O)CC(=O)N[C@H](Cc2ccccc2)C(=O)N2CCC[C@H]2C(=O)O1`, the result in data set [1], in [2], in data set [3], in [4], in data set [5] and in data set [6] was inactive. Besides, the outcome in data set [7], in [8] and in data set [9] was inactive. Also, the result in data set [10], in data set [11] and in data set [12] was Active. Also, the Activity entry in data set [13] is recorded as “Non-Toxic”.
For `CCC[C@@H]1C/C=C(\C)C(=O)CC(=O)N[C@H](Cc2ccccc2)C(=O)N2CCC[C@@H]2C(=O)O1`, the result in data set [1], in data set [2], in data set [3], in data set [4], in data set [5] and in [6] was inactive. In addition, the outcome in data set [7], in data set [8] and in data set [9] was inactive.
